AP complement – alternative complement pathway inhibitors, primary screen, biochemical, ELISA, human serum, orthogonally pooled compounds; 62,000 tested, 0.08% active; LPS-coated ELISA, C3 deposition; tested in compound mixtures; inhibition, % at 5 µM;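 active = inhibition above 30% in each of the two pooled mixtures holding the compound, so the lower value exceeds 30%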
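Assay system: human serum alternative complement pathway, C3 deposition on LPS-coated wells; Dosing: 5 µM per compound in ten-compound mixtures; Detection: Anti-C3 ELISA, OD 450 nm; Buffer or medium: Mg2+-EGTA GVB++ buffer containing human serum at 1:15 dilution; Timing: 1 h at 37 °C; Replication: two different pools per compound.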
FXIIa inh mix – human factor XIIa inhibitors, primary screen, biochemical, pooled compound mixtures, fluorogenic substrate | Coagulation factor XII (Homo sapiens), P00748 | purified FXIIa | inhibition, % at 5 µM | 62,000 tested, 0.2% active
FXIa inh mix – FXIa protease inhibitors in compound pools, primary screen, biochemical, 10-compound mixtures; purified FXIa, fluorogenic substrate, pooled mixtures; Coagulation factor XI (Homo sapiens), P03951; inhibition, % at 5 µM; 62,000 tested, 0.19% active;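 note: each value is inhibition by a whole ten-compound pool holding the compound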
C1s block – complement C1s protease inhibitors, primary screen, biochemical, 10-compound mixtures | AID 538, 2006 | 62,000 tested, 0.16% active | purified C1s, fluorogenic AMC substrate, pooled mixtures | mean inhibition % of two 10-compound mixtures (stronger effect = higher value), % at 5 µM (by protocol) | Complement C1s subcomponent (Homo sapiens), P09871;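 active = inhibition above 20% in each of the two 10-compound mixture wells holding the compound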
Cathepsin G inh – human cathepsin G inhibitors, primary screen, biochemical, pooled compound mixtures, AMC fluorescence; P08311; 62,000 tested, 0.2% active; inhibition, % at 5 µM (by protocol); purified enzyme, AMC-tetrapeptide fluorescence; AID 581, 2007;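 active = inhibition above 20% in each of the two mixture wells holding the compound; inactive = inhibition of 20% or less in either well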
Target sequence (P08311 21-244 limits assumed): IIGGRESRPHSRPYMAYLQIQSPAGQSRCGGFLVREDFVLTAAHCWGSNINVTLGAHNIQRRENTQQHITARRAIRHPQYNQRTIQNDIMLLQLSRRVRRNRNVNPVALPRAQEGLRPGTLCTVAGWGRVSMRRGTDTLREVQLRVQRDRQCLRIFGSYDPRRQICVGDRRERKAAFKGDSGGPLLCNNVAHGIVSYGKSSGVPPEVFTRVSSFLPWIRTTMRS
E coli RNAP – E. coli RNAP inhibitors, biochemical | DNA-directed RNA polymerase subunit beta (Escherichia coli (strain K12)), P0A8V2 | E. coli RNA polymerase, fluorescence transcription assay | inhibition, %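 (tested at 10 µM)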 | 62,000 tested, 0.2% active | AID 559, 2006; in the data active = inhibition above about 20%
Each line names hits and unclear results; the compound was inactive in the other large screens. Only some compounds are listed: those with a hit (about 0.83% of all), similar ones and a draw of the others. Cut-off read from the data, not from the text of the source, unless noted: active = inhibition above about 20% (passing the limit was not always enough); inactive = the rest.

COc1nc2c(s1)C(=O)NCCC2	FXIIa inh mix 20.5
CC(=O)Nn1c(-c2ccccc2)cc2ccccc21	none
C=CCNC(=O)NS(=O)(=O)c1ccc(C)cc1	FXIa inh mix 22.3
O=C(C1CCN(S(=O)(=O)c2ccc(Br)s2)CC1)N1CCc2ccccc21	none
COc1cccc2c1C(=O)c1c(O)c3c(c(O)c1C2=O)C[C@@](O)(C(=O)CO)C[C@@H]3O[C@H]1C[C@H](N)[C@H](O)[C@H](C)O1	E coli RNAP 32.4
O=c1oc(-c2ccco2)nc2c1cnn2-c1ccccc1	none
Cc1ccc(C2/C(=C(\O)c3c(C)nc4ccccn34)C(=O)C(=O)N2CCCN2CCOCC2)o1 (centres undefined)	none
O=c1oc(-c2ccco2)nc2ccccc12	C1s block 47.8, Cathepsin G inh 74.3
Clc1ccc(-c2nnc(SCc3nc(-c4ccccc4)no3)o2)cc1	none
CC1CCN(S(=O)(=O)c2cccc(C(=O)NCc3cccs3)c2)CC1	C1s block 23.5
CC(C)C(O)P(=O)(OCc1ccccc1)c1ccc(N(C)C)cc1 (centres undefined)	none
COc1cccc(Oc2ccc(N)cn2)c1	FXIIa inh mix 23.2
O=C(NCc1ccccn1)c1cc(-c2ccccc2)on1	none
Cc1ccc(-c2cc(C(=O)NCc3ccccn3)no2)cc1	C1s block 65.3
O=c1[nH]c(CN2CCc3ccccc3C2)nc2ccccc12	Cathepsin G inh 48.1
CCOc1ccc2nc(NC(=O)CN3CCC(n4nnc5cc(F)ccc54)CC3)sc2c1	FXIIa inh mix 31.5
N#CCCCCN1c2cccc3cccc(c23)S1(=O)=O	none
O=C1OCC(c2ccccc2)=C1c1ccc(S(=O)(=O)N2CCOCC2)s1	none
C=C(CC)C(=O)c1ccc(OCC(=O)O)c(Cl)c1Cl	none
N/C(=N\O)C1COc2ccccc2O1 (centres undefined)	none
Cc1cc(C(=O)Nc2sc3c(c2C#N)CCCC3)no1	none
CCOC(=O)c1[nH]c2ccc(F)cc2c1NC(=O)CN1CCc2cc(OC)c(OC)cc2C1	AP complement 34.8 (no result: E coli RNAP)
O=S(=O)(c1ccccc1)c1ccccc1/C=N\O	FXIIa inh mix 24.6 (no result: E coli RNAP)
CCOc1cccc(Oc2ccc(C(F)(F)F)cn2)c1	none
Cc1cc(NS(=O)(=O)c2ccc(NC(=O)COc3ccccc3C(C)C)cc2)no1	C1s block 25.3
Cc1ccc(NC(=O)Cc2nn(C)c(=O)c3ccccc23)cc1F	FXIIa inh mix 20.4, Cathepsin G inh 20.6
Cc1sc2nc(-c3ccco3)oc(=O)c2c1C	C1s block 32.2
Cc1ccc(-c2nc(Nc3ccccc3)n[nH]2)cc1	none
COC(=O)c1ccc(NC(=O)NS(=O)(=O)c2ccc(C)cc2)cc1	none
C=CCn1c(SCC(=O)NCc2ccc3c(c2)OCO3)nnc1C1COc2ccccc2O1 (centres undefined)	FXIa inh mix 33.4
CC(=O)Nc1cccc(OCC(=O)NS(=O)(=O)c2ccc(Cl)cc2)c1	none
O=S(=O)(Nc1cccc2ccccc12)N1CCCC1	none
O=C(CN1CCC(n2nnc3cc(F)ccc32)CC1)NC1CC1	none
O=S(=O)(Nc1ccccc1Cl)c1ccc(F)cc1	none
COC(=O)c1cc2c(=O)n3ccccc3nc2n(C)c1=N	AP complement 31.7
O=C(NCc1cccs1)c1cc(-c2cccs2)on1	Cathepsin G inh 34.0
c1coc(C2Nc3cccc4cccc(c34)N2)c1	E coli RNAP 20.9
CC(=O)Nc1sc2c(c1C#N)CCCCC2	E coli RNAP 21.8
CC(=O)c1cc2c(O)c(O)ccc2o1	E coli RNAP 21.1
CCCCn1c(-c2ccccc2)nc2c(=O)n(C)c(=O)[nH]c21	none
CC1Cc2ccccc2N1C(=O)CN1C(=O)CN(C)C(=O)c2ccccc21 (centres undefined)	none
COc1ccc(C2=NO[C@@H]3C(=O)N(c4c(C)cccc4C)C(=O)[C@H]23)cc1OC	E coli RNAP 23.6
CC(=O)NC(C)C12CC3CC(CC(C(=O)O)(C3)C1)C2 (centres undefined)	none
CCn1c(SCC(=O)c2c(N)n(C)c(=O)n(C)c2=O)nc2sc(C)c(C)c2c1=O	C1s block 33.4
O=C1COc2ccc(OCc3ccc(F)cc3)cc21	none
CC1(C)CC(=O)C2=C(C1)Nc1ccccc1N=C2	none
Cc1ccc(OCC(=O)Nc2ccc(N3CCOCC3)cc2)cc1	C1s block 60.0
CSCCC(NC(=O)c1ccc(C)o1)C(=O)O (centres undefined)	none
Cn1nc(CC(=O)Nc2ccc3c(c2)OCCO3)c2ccccc2c1=O	none
O=C(O)CSC12CC3CC(C1)CC(C(=O)O)(C3)C2	FXIa inh mix 23.6
COc1ccc(OCC(=O)Nc2ccc(N3CCOCC3)cc2)cc1	none
CC(C)c1ccc2oc(=O)cc(CN3CCN(c4ccc(F)cc4)CC3)c2c1	AP complement 39.6
CCCN1CCN(c2nc3c([nH]2)c(=N)ncn3CC(O)CO)CC1 (centres undefined)	none
COC(=O)c1cc(Br)c(=O)n(-c2ccc(C(C)=O)cc2)c1	FXIIa inh mix 21.3 (no result: E coli RNAP)
COc1cccc(-c2nnn(CC(=O)NC3CCCC3)n2)c1OC	FXIa inh mix 21.9
CCOC(=O)c1c(NC(=O)CSc2nnnn2C)sc(C)c1-c1ccc(C)cc1	none
CC1CCCN(C(=O)CSc2nnc3n(C4CCCC4)c(=O)c4ccccc4n23)C1 (centres undefined)	AP complement 35.0
Cc1c(NS(=O)(=O)c2ccccc2)cc(Cl)c(O)c1C	E coli RNAP 26.3
COc1ccccc1-c1cc(C(=O)Nc2cccnc2)no1	Cathepsin G inh 33.8
O=c1cc(NCc2ccco2)[nH]c(=O)n1-c1ccc(Br)cc1	none
COC(=O)c1cc2c(=O)n3ccccc3nc2n(Cc2cccnc2)c1=N	none
O=C(NCC1COc2ccccc2O1)C1CCN(S(=O)(=O)c2cccc3nsnc23)CC1 (centres undefined)	none
Cc1cc(-c2ccccc2)n(-c2ccc(C(=O)N3CCN(c4ncccn4)CC3)cc2)n1	none
CC(=O)C(C(C)=O)c1c(Cl)c(O)c(O)c2c(C(=O)c3ccccc3)coc12	E coli RNAP 32.3
Cc1cc(C)n2nc3nc(N4CCCCC4)nc(-c4ccco4)c3c2n1	none
CCc1ccc2oc(=O)cc(CN3CCN(c4ccc(F)cc4)CC3)c2c1	none
CC1CCCCC1NC(=O)CSc1nnc(-c2ccccc2)n1N (centres undefined)	none
O=C1CN(CC(=O)N2CCOCC2)c2ccccc2O1	FXIIa inh mix 21.9
CCOC(=O)c1nn(-c2ccc3c(c2)OCO3)cc1O	none

High-throughput results deposited in PubChem BioAssay by PCMD.
